According to ChEMBL document CHEMBL5365533, “DNA major versus minor groove occupancy of monomeric and dimeric crystal violet derivatives. Toward structural correlations” (Bioorg Med Chem, 2023):
Activity calls are given as the source filed them. The rule behind the calls is not given here.

Assays:
[1] = Binding affinity to DDD hairpin DNA (unknown origin) assessed as binding constant at 100 uM by ITC analysis
How it was run: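 Isothermal titration calorimetry of DDD hairpin (10 μM in cell) titrated with ligand (100 μM in syringe), 10 mM Tris-HCl pH 7.0, 30 °C; 25 injections of 10 μL. Heats of dilution subtracted; single-site binding model fitted; K averaged from triplicate experiments.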

DNA [2] = assay: Displacement of Ethidium bromide from (AT)5 (5'-GGGATATA-TATATCCC-3') DNA (unknown origin)/EtBr complex assessed as decrease in initial absorbance of DNA by crystal violet staining based analysis; format: nucleic-acid assay
DNA [3] = assay: Displacement of Ethidium bromide from A5T5 (5'-GGGAAAAATTTTTCCCCC-3') DNA (unknown origin)/EtBr complex assessed as decrease in initial absorbance of DNA by crystal violet staining based analysis; format: nucleic-acid assay
Calf thymus DNA [4] = assay: Binding affinity to calf thymus DNA assessed as change in melting temperature by UV thermal denaturation assay; format: nucleic-acid assay; details: Bos taurus
How it was run: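 CT DNA in 10 mM Tris-HCl pH 7.0 at a DNA:ligand ratio of 30:1, in 1 cm quartz cuvettes. Absorbance read every 2 °C from 25 to 95 °C, heating at 1 °C/min. Tm taken from first-derivative plots.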

[5] = Displacement of Ethidium bromide from G5C5 (5'-AAAGGGGG-CCCCCTTT-3') DNA (unknown origin)/EtBr complex assessed as decrease in initial absorbance of DNA by crystal violet staining based analysis
[6] = Displacement of Ethidium bromide from cMyc (5'-CACGTG-3') hairpin DNA (unknown origin)/EtBr complex assessed as decrease in initial absorbance of DNA by crystal violet staining based analysis
[7] = Displacement of Ethidium bromide from STAT6 (5'-TCCTAG-3') hairpin DNA (unknown origin)/EtBr complex assessed as decrease in initial absorbance of DNA by crystal violet staining based analysis
Calf thymus DNA [8] = assay: Binding affinity to calf thymus DNA in Tris-HCl buffer at pH 7.0 assessed as lengthening of DNA from intercalation of drug incubated for 30 mins by Ostwald viscometer analysis; format: nucleic-acid assay; details: Bos taurus
How it was run: (§1)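 Ostwald viscometer at 23.0 ± 1 °C. CT DNA held at 300 μM/bp in 10 mM Tris-HCl pH 7.0 with ligand or ethidium at 0–26 μM, incubated 30 min before timing flow. (η/η0)^1/3 plotted against [ligand]/[DNA]; three replicates, SD shown.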

[9] = Displacement of Ethidium bromide from NFAT1 (5-GAAAAA-3') hairpin DNA (unknown origin)/EtBr complex assessed as decrease in initial absorbance of DNA by crystal violet staining based analysis
[10] = Binding affinity to DDD (5-CGAATT-3') hairpin DNA (unknown origin) assessed as binding constant by isothermal titration calorimetry
AT rich DNA [11] = assay: Displacement of Ethidium bromide from AT3 (5'-ATATAT-3') hairpin DNA (unknown origin)/EtBr complex assessed as decrease in initial absorbance of DNA by crystal violet staining based analysis; format: nucleic-acid assay
Calf thymus DNA [12] = assay: Binding affinity to calf thymus DNA in Tris-HCl buffer at pH 7.0 assessed as minimal change in viscosity incubated for 30 mins by Ostwald viscometer analysis; format: nucleic-acid assay; details: Bos taurus; how it was run: as §1
Calf thymus DNA [13] = assay: Binding affinity to calf thymus DNA assessed as bathochromic shift by UV spectroscopic analysis; format: nucleic-acid assay; details: Bos taurus
How it was run: (§2)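 UV titration in 10 mM Tris-HCl pH 7.0 with ligand fixed at 5.0 μM and CT DNA:ligand ratios of 0:1, 1:1, 2:1, 5:1, 10:1 and 30:1.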

[14] = Displacement of Ethidium bromide from NFAT1 (5-GAAAAA-3') hairpin DNA (unknown origin)/EtBr complex assessed as binding constant by crystal violet staining based analysis
[15] = Displacement of Ethidium bromide from cMyc (5'-CACGTG-3') hairpin DNA (unknown origin)/EtBr complex assessed as binding constant by crystal violet staining based analysis
[16] = Displacement of Ethidium bromide from STAT6 (5'-TCCTAG-3') hairpin DNA (unknown origin)/EtBr complex assessed as binding constant by crystal violet staining based analysis
Calf thymus DNA [17] = assay: Binding affinity to calf thymus DNA assessed as hypochromic shift by UV spectroscopic analysis; format: nucleic-acid assay; details: Bos taurus; how it was run: as §2
Calf thymus DNA [18] = assay: Binding affinity to calf thymus DNA in Tris-HCl buffer at pH 7.0 assessed as rigidification of DNA from intercalation of drug incubated for 30 mins by Ostwald viscometer analysis; format: nucleic-acid assay; details: Bos taurus; how it was run: as §1
DNA [19] = assay: Binding affinity to pUC-19 plasmid DNA (unknown origin) assessed as DNA cleavage incubated for 30 mins in presence of BamHI restriction enzyme by ethidium bromide staining based agarose gel electrophoresis analysis; format: nucleic-acid assay
How it was run: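 pUC-19 linearized with AlwNI (37 °C, 30 min), enzyme heat-killed at 80 °C for 20 min, then incubated with varying ligand concentrations. BamHI digestion for 30 min at 37 °C. Run on 1% agarose containing ethidium bromide, 120 V for 40 min; visualized by UV transillumination.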

[20] = Displacement of Ethidium bromide from G6 (5'-GGGGGG-3') hairpin DNA (unknown origin)/EtBr complex assessed as decrease in initial absorbance of DNA by crystal violet staining based analysis
[21] = Displacement of Ethidium bromide from DDD (5-CGAATT-3') hairpin DNA (unknown origin)/EtBr complex assessed as decrease in initial absorbance of DNA by crystal violet staining based analysis
AT rich DNA [22] = assay: Displacement of Ethidium bromide from AT3 (5'-ATATAT-3') hairpin DNA (unknown origin)/EtBr complex assessed as binding constant by crystal violet staining based analysis; format: nucleic-acid assay
Calf thymus DNA [23] = assay: Ratio of Kapp for displacement of ethidium bromide from calf thymus DNA/EtBr complex to Kapp for displacement of ethidium bromide from calf thymus DNA/EtBr in presence of methyl green; format: nucleic-acid assay; details: Bos taurus
How it was run: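 Fluorescence titration of CT DNA (1.0 μM/bp) plus ethidium (0.5 μM), with or without netropsin or methyl green (0.5 μM each), against increasing ligand in 10 mM Tris-HCl pH 7.0. Excitation 520 nm, emission 590 nm, read after 3 min equilibration. C50 is the concentration giving 50% fluorescence loss; Kapp = 9.5×10^6 M⁻¹ × C_ethidium/C50.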

[24] = Binding affinity to DDD hairpin DNA (unknown origin) in Tris-HCl buffer at pH 5.0 assessed as negligible changes in helicity band formation at 245nm at 1 mM incubated for 5 mins by CD spectra analysis
How it was run: (§3)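 Ligand (1 mM stock) added in small aliquots to DDD hairpin (8.8 μM) in 10 mM Tris-HCl pH 5.0; mixed by inversion and incubated 5 min at 20 °C. CD recorded 215–350 nm in 0.5 nm steps as the average of three scans.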

Calf thymus DNA [25] = assay: Binding affinity to calf thymus DNA in Tris-HCl buffer at pH 7.0 assessed as differential groove occupancy at 100 uM by ITC analysis; format: nucleic-acid assay; details: Bos taurus
How it was run: (§4)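 ITC of CT DNA (100 μM/bp in cell) titrated with ligand (100 μM in syringe), 10 mM Tris-HCl pH 7.0; 25 injections of 10 μL at 30 °C, or for one ligand 50 injections of 5 μL at 27 °C. Buffer-into-DNA heats subtracted; single-site model gives K, N, ΔH and ΔS.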

Calf thymus DNA [26] = assay: Binding affinity to calf thymus DNA in Tris-HCl buffer at pH 7.0 assessed as change in entropy at 100 uM by isothermal titration […] analysis; format: nucleic-acid assay; details: Bos taurus; how it was run: as §4
Calf thymus DNA [27] = assay: Binding affinity to calf thymus DNA in Tris-HCl buffer at pH 7.0 assessed as decrease in viscosity incubated for 30 mins by Ostwald viscometer analysis; format: nucleic-acid assay; details: Bos taurus; how it was run: as §1
[28] = Binding affinity to DDD hairpin DNA (unknown origin) in Tris-HCl buffer at pH 5.0 assessed as reduction in base stacking band formation at 280nm at 1 mM incubated for 5 mins by CD spectra analysis; how it was run: as §3
Calf thymus DNA [29] = assay: Binding affinity to calf thymus DNA in Tris-HCl buffer at pH 7.0 assessed as change in enthalpy at 100 uM by isothermal titration […] analysis; format: nucleic-acid assay; details: Bos taurus; how it was run: as §4
[30] = Binding affinity to DDD hairpin DNA (unknown origin) in Tris-HCl buffer at pH 5.0 assessed as negative induced CD bands formation at 310nm at 1 mM incubated for 5 mins by CD spectra analysis; how it was run: as §3

Row | K [1] | C50 (DNA [2]) | C50 (DNA [3]) | ΔTm (Calf thymus DNA [4]) | C50 [5] | C50 [6] | C50 [7] | C50 [9] | K [10] | C50 (AT rich DNA [11]) | Activity (Calf thymus DNA [13]) | K [14] | K [15] | K [16] | Activity (Calf thymus DNA [17]) | IC50 (DNA [19]) | C50 [20] | C50 [21] | K (AT rich DNA [22]) | SMILES | other results
1 | 1.2 10^5/M | 2.3 µM | 2.4 µM | 2.6 °C | 7.21 µM | – | – | – | – | – | – | – | – | – | – | – | – | – | – | CC1=CC(=[N+](C)C)C=CC1=C(c1ccc(N(C)C)cc1C)c1ccc(N(C)C)cc1C | –
2 | 21.1 10^5/M | – | – | 3.6 °C | – | 0.57 µM | 0.56 µM | 0.69 µM | 21.1 10^5/M | 1.11 µM | Active | 1.14 10^5/M | 114000 M⁻¹ | 1.8 10^5/M | Active | 67 µM | 0.51 µM | 0.54 µM | 0.32 10^5/M | CN(C)c1ccc(C(=C2C=CC(=[N+](C)C)C=C2)c2ccccc2-c2ccccc2-c2ccccc2C(=C2C=CC(=[N+](C)C)C=C2)c2ccc(N(C)C)cc2)cc1 | Activity (Calf thymus DNA [8]): Active; Activity (Calf thymus DNA [12]): Dose-Dependent Effect; Activity (Calf thymus DNA [18]): Active
3 | 0.5 10^5/M | – | – | 2.6 °C | – | 1.95 µM | 1.91 µM | 2.22 µM | – | 1.52 µM | – | – | – | – | – | – | 1.32 µM | 1.27 µM | – | CN(C)c1ccc(C(=C2C=CC(=[N+](C)C)C=C2)c2ccc(C#Cc3cc4c(cc3C#Cc3ccc(C(=C5C=CC(=[N+](C)C)C=C5)c5ccc(N(C)C)cc5)cc3)OCO4)cc2)cc1 | –
4 | 7.5 10^5/M | – | – | 3.3 °C | – | 1.8 µM | 1.12 µM | 1.27 µM | 7.54 10^5/M | 1.21 µM | Active | 49.8 10^5/M | 32000 M⁻¹ | 2.22 10^5/M | Active | 5.4 µM | 1.1 µM | 0.78 µM | 5.79 10^5/M | CN(C)c1ccc(C(=C2C=CC(=[N+](C)C)C=C2)c2ccc(/C=C/c3cc4c(cc3/C=C/c3ccc(C(=C5C=CC(=[N+](C)C)C=C5)c5ccc(N(C)C)cc5)cc3)OCO4)cc2)cc1 | Ratio (Calf thymus DNA [23]): > 8; Activity [24]: Active; Activity (Calf thymus DNA [25]): Active; deltaS (Calf thymus DNA [26]): 0.316 kcal/mol; Activity (Calf thymus DNA [27]): Dose-Dependent Effect; Activity [28]: Active; deltaH (Calf thymus DNA [29]): 85.8 kcal/mol; Activity [30]: Active
5 | 48.7 10^5/M | 2.71 µM | 3.13 µM | 2.2 °C | 3.36 µM | – | – | – | – | – | – | – | – | – | – | – | – | – | – | CN(C)c1ccc(C(=C2C=CC(=[N+](C)C)C(c3ccccc3)=C2)c2ccc(N(C)C)c(-c3ccccc3)c2)cc1-c1ccccc1 | –
